This is an account of results in ChEMBL document CHEMBL1250450, “Well-defined regions of the Plasmodium falciparum reticulocyte binding protein homologue 4 mediate interaction with red blood cell membrane” (J Med Chem, 2010).

The species entered for assay [1] is Homo sapiens. As to the kind of experiment: Binding affinity to RBC membrane receptor in 1 mg/mL chymotrypsin pretreated human RBC relative to untreated RBC. The procedure, abridged: (§1)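 Human RBCs (60% hematocrit) treated 1 h at 37 °C with neuraminidase (150 μU/mL), chymotrypsin (1 mg/mL) or trypsin (1 mg/mL). Standard radiolabeled-peptide binding then run on treated cells at 20% hematocrit. Binding expressed relative to untreated RBCs set as 100%.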

The species entered for assay [2] is Homo sapiens. Description: Binding affinity to RBC membrane receptor in 150 uU/mL neuraminidase pretreated human RBC relative to untreated RBC. The procedure, abridged: as §1
The subject of assay [3] is Plasmodium falciparum. As to the kind of experiment: Antiplasmodial activity against Plasmodium falciparum FCB2 assessed as inhibition of merozoite invasion of human erythrocytes at 200 uM after 18 hrs using hydroethidine staining by flow cytometry. It counts as functional. Conditions: FCB2, 18 h. Summed up:
(§2)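 Schizont-synchronized P. falciparum FCB-2 cultures incubated in triplicate with peptide (100 and 200 μM) using normal RBCs or, for the neuraminidase line, neuraminidase-treated RBCs. 37 °C for 18 h under 5% O2, 5% CO2, 90% N2. Cells washed with PBS, hydroethidine-labeled, read by flow cytometry (FL2). Inhibition controls were EGTA- and chloroquine-treated infected RBCs; uninfected RBCs served as invasion control.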
For orientation: A flow cytometer gives signals particle by particle.

For assay [4], the species on record is Homo sapiens. As to the kind of experiment: Binding affinity to RBC membrane receptor in human RBC assessed as specific binding activity measured as ratio of specifically bound peptide/added peptide by gamma counter. Summed up: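 1 × 10^8 healthy-donor RBCs incubated in triplicate with four rising concentrations of 125I-peptide (0-560 nM), with or without unlabeled peptide, then washed in HBS (pH 7.4) and gamma-counted. Specific binding (total minus nonspecific) plotted against added peptide; the slope is the specific binding activity. The HABP cutoff is ≥2%.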

The species entered for assay [5] is Homo sapiens. As to the kind of experiment: Binding affinity to RBC membrane receptor in 1 mg/mL trypsin pretreated human RBC relative to untreated RBC. The procedure, abridged:
as §1

Assay [6] relates to Plasmodium falciparum. Description: Antiplasmodial activity against Plasmodium falciparum FCB2 assessed as inhibition of merozoite invasion of neuraminidase pretreated human erythrocytes at 200 uM after 18 hrs using hydroethidine staining by flow cytometry. Type of assay: functional. The procedure, abridged: as §2
The species named for assay [7] is Homo sapiens. As to the kind of experiment: Binding affinity of radio labeled compound to 32 kDa RBC membrane receptor in human RBC cross-linked with bis-(sulfosuccinimidyl)suberate by autoradiography using SDS-PAGE. Summed up:
(§3)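 Radioiodinated peptide (chloramine-T method) incubated with 2.1 × 10^7 human RBCs, then cross-linked with BS3 (1 mg/mL) for 1 h at 4 °C. Reaction stopped with Tris-HCl. Membranes lysed (Tris/NaCl/EDTA/PMSF), mixed with Laemmli buffer, spun 15000g for 15 min, resolved on 12% SDS-PAGE against prestained markers.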

The species entered for assay [8] is Homo sapiens. Description: Binding affinity of radio labeled compound to 25 kDa RBC membrane receptor in human RBC cross-linked with bis-(sulfosuccinimidyl)suberate by autoradiography using SDS-PAGE. The procedure, abridged: as §3
The species entered for assay [9] is Homo sapiens. As to the kind of experiment: Binding affinity of radio labeled compound to 20 kDa RBC membrane receptor in human RBC cross-linked with bis-(sulfosuccinimidyl)suberate by autoradiography using SDS-PAGE. Summed up:
as §3

Assay [10] is described as follows: Binding affinity to RBC membrane receptor in human RBC assessed as dissociation constant by gamma counter. The procedure, abridged:
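Saturation assay: 7.5 × 10^7 human RBCs incubated in triplicate with 125I-peptide over 0-2200 nM, with or without 6 nmol unlabeled peptide. Cells washed in HBS and counted by gamma counter. Kd, Hill coefficient and sites per cell came from Hill analysis.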

The species named for assay [11] is Homo sapiens. As to the kind of experiment: Binding affinity of radio labeled compound to 22 kDa RBC membrane receptor in human RBC cross-linked with bis-(sulfosuccinimidyl)suberate by autoradiography using SDS-PAGE. The procedure, abridged: as §3

Activity calls are given as the source filed them. Residues, ends and D or L forms follow the SMILES beside them.

A word on the inhibition: it is the drop in the measured response relative to a control, in per cent. For the compound `CC[C@H](C)[C@H](NC(=O)[C@H](Cc1cnc[nH]1)NC(=O)[C@H](CO)NC(=O)[C@@H]1CCCN1C(=O)[C@H](CCC(N)=O)NC(=O)[C@@H](NC(=O)[C@@H](N)CC(C)C)[C@@H](C)CC)C(=O)N[C@@H](Cc1cnc[nH]1)C(=O)N[C@@H](CC(C)C)C(=O)N[C@@H](Cc1cnc[nH]1)C(=O)N[C@@H](CCCCN)C(=O)N[C@@H](CCSC)C(=O)N[C@@H](CCCCN)C(=O)N[C@@H](CC(C)C)C(=O)N1CCC[C@H]1C(=O)N[C@H](C(=O)N[C@H](C(=O)N[C@@H](CCC(N)=O)C(=O)N[C@@H](CCC(N)=O)C(=O)N[C@@H](CCC(N)=O)C(=O)N[C@@H](Cc1ccc(O)cc1)C(=O)O)[C@H](C)O)[C@@H](C)CC`, the Activity in the assay listed under Homo sapiens [1] is 209%; in the assay filed under Homo sapiens [2], 152%; in the assay filed under Homo sapiens [4], over 2%; in the assay listed under Homo sapiens [5] it was 79.4%. The inhibition at 200 µM with Plasmodium falciparum [3] amounted to 48%; with Plasmodium falciparum [6] it was 43%.
As a reminder, the Kd is a measure of binding affinity in units of concentration. On to `CC[C@H](C)[C@H](NC(=O)[C@H](CC(=O)O)NC(=O)[C@H](CC(=O)O)NC(=O)[C@@H](NC(=O)[C@H](Cc1ccc(O)cc1)NC(=O)[C@H](CCCCN)NC(=O)[C@H](CCCCN)NC(=O)[C@@H](NC(=O)[C@H](CC(N)=O)NC(=O)[C@@H](NC(=O)[C@@H](N)CS)[C@@H](C)O)[C@@H](C)CC)[C@@H](C)O)C(=O)N[C@@H](CS)C(=O)N[C@@H](CC(C)C)C(=O)N[C@@H](CO)C(=O)N[C@H](C(=O)N[C@@H](CCCCN)C(=O)N1CCC[C@H]1C(=O)N[C@@H](CCCCN)C(=O)N[C@@H](C)C(=O)N[C@@H](CC(C)C)C(=O)O)[C@@H](C)CC` (H-CTNIKKYTDDICLSIKPKAL-OH), for which the outcome in the assay listed under Homo sapiens [7], in the assay listed under Homo sapiens [8], in the assay filed under Homo sapiens [9] and in the assay filed under Homo sapiens [11] was Active. Also, the Activity in the assay listed under Homo sapiens [1] is 52.8%; in the assay listed under Homo sapiens [2], 101%; in the assay filed under Homo sapiens [4], over 2%; in the assay filed under Homo sapiens [5], 172%. In assay [10], the Kd amounted to 870 nM. Also, the values for the inhibition at 200 µM in the assay on Plasmodium falciparum [3] and with Plasmodium falciparum [6] were 52% and 47%, respectively.
On to H-CIQIKKKVDELYNIYDQLFK-OH, for which the outcome in the assay listed under Homo sapiens [7], in the assay listed under Homo sapiens [8], in the assay filed under Homo sapiens [9] and in the assay listed under Homo sapiens [11] was Active. Besides, the Activity in the assay filed under Homo sapiens [1] was 53.3%; in the assay listed under Homo sapiens [2] it was 80.7%; in the assay listed under Homo sapiens [4], over 2%; in the assay filed under Homo sapiens [5], 75.2%. Further, the inhibition at 200 µM in the assay with Plasmodium falciparum [3] stood at 46%; in the assay on Plasmodium falciparum [6] it was 50%.
Consider H-EHTIYTLYQEIKTNLENIEQ-OH, for which the inhibition at 200 µM was determined as 72% with Plasmodium falciparum [3] and 71% in the assay on Plasmodium falciparum [6]. In addition, the Activity in the assay filed under Homo sapiens [4] was over 2%.
For the compound H-FKQILELKEKEHYITNKHTY-OH, the inhibition at 200 µM with Plasmodium falciparum [3] is 46%; in the assay on Plasmodium falciparum [6], 47%. In addition, the Activity in the assay listed under Homo sapiens [4] is over 2%.
For the compound H-KHIVNKIQENFKLNQNKYIH-OH, the Activity in the assay listed under Homo sapiens [1] is 132%; in the assay listed under Homo sapiens [2], 115%; in the assay listed under Homo sapiens [4], over 2%; in the assay filed under Homo sapiens [5] it was 94.1%. Besides, the Kd in assay [10] was determined as 590 nM. Further, the inhibition at 200 µM in the assay with Plasmodium falciparum [3] and with Plasmodium falciparum [6] was 51% throughout.
For the compound H-KIMQNIQQTTNRLKINIKKIY-OH, the Activity in the assay filed under Homo sapiens [1] was 60.1%; in the assay filed under Homo sapiens [2], 129%; in the assay listed under Homo sapiens [4] it was over 2%; in the assay filed under Homo sapiens [5], 15.2%. The Kd in assay [10] turned out to be 750 nM. Besides, the values for the inhibition at 200 µM in the assay on Plasmodium falciparum [3] and in the assay on Plasmodium falciparum [6] were 54% and 46%, respectively.
Consider H-KNSQNQHDINKTHHTNNNYD-OH, for which the inhibition at 200 µM came out at 37% in the assay with Plasmodium falciparum [3] and 3% in the assay with Plasmodium falciparum [6].
With H-LFDYTHLWDNAQFTRTKENI-OH, the Activity was 31.4% in the assay listed under Homo sapiens [1], 166% in the assay filed under Homo sapiens [2], over 2% in the assay filed under Homo sapiens [4] and 24.9% in the assay filed under Homo sapiens [5]. In addition, the Kd in assay [10] is 1200 nM. Also, the values for the inhibition at 200 µM in the assay with Plasmodium falciparum [3] and in the assay on Plasmodium falciparum [6] were 50% and 58%, respectively.
Turning to H-LNFTHKTIQQILQQQYKNNT-OH, the Activity is 79.7% in the assay listed under Homo sapiens [1], 94.9% in the assay listed under Homo sapiens [2], over 2% in the assay listed under Homo sapiens [4] and 43% in the assay filed under Homo sapiens [5]. Moreover, the Kd in assay [10] is 850 nM. Moreover, the inhibition at 200 µM in the assay on Plasmodium falciparum [3] was 45%; in the assay with Plasmodium falciparum [6] it was 47%.
Consider H-LNTILHRNEQTKNATRSYNM-OH, for which the Activity was 22.5% in the assay listed under Homo sapiens [1], 92.2% in the assay listed under Homo sapiens [2], over 2% in the assay filed under Homo sapiens [4] and 43.9% in the assay filed under Homo sapiens [5]. Also, the Kd in assay [10] was 850 nM. In addition, the inhibition at 200 µM in the assay with Plasmodium falciparum [3] was 47%; in the assay on Plasmodium falciparum [6], 46%.
As for H-LPEHIKQKSVSELNIYMKQI-OH, the inhibition at 200 µM with Plasmodium falciparum [3] came out at 41%; with Plasmodium falciparum [6] it was 42%. Further, in the assay listed under Homo sapiens [4], the Activity is over 2%.
On to H-MLSIFQDTKYGKHKNQQILS-OH, for which the Activity is 93.2% in the assay listed under Homo sapiens [1], 200% in the assay listed under Homo sapiens [2], over 2% in the assay listed under Homo sapiens [4] and 93% in the assay filed under Homo sapiens [5]. The inhibition at 200 µM in the assay on Plasmodium falciparum [3] amounted to 52%; in the assay on Plasmodium falciparum [6], 42%.
Take H-NEEENEMGYGITNKRKNSET-OH: the inhibition at 200 µM in the assay with Plasmodium falciparum [3] was 43%; in the assay on Plasmodium falciparum [6], 40%. The Activity in the assay filed under Homo sapiens [4] is under 2%.
Regarding H-NILMDEIENYVKKYTESNRI-OH, the Activity in the assay listed under Homo sapiens [1] is 169%; in the assay listed under Homo sapiens [2] it was 94.3%; in the assay filed under Homo sapiens [4] it was over 2%; in the assay filed under Homo sapiens [5], 220%. Besides, the inhibition at 200 µM turned out to be 46% in the assay on Plasmodium falciparum [3] and 49% with Plasmodium falciparum [6].
H-NTTETQLNHIKQNINHFKYF-OH: the Activity in the assay listed under Homo sapiens [1] is 135%; in the assay listed under Homo sapiens [2], 89.5%; in the assay filed under Homo sapiens [4], over 2%; in the assay listed under Homo sapiens [5] it was 55.5%. Besides, the inhibition at 200 µM in the assay with Plasmodium falciparum [3] and in the assay with Plasmodium falciparum [6] was 97% throughout.
Turning to H-QEKNTLAQFLYNADIKKYID-OH, the outcome in the assay filed under Homo sapiens [7], in the assay listed under Homo sapiens [8], in the assay listed under Homo sapiens [9] and in the assay filed under Homo sapiens [11] was Active. Also, the Activity in the assay listed under Homo sapiens [1] is 0.01%; in the assay listed under Homo sapiens [2], 110%; in the assay filed under Homo sapiens [4], over 2%; in the assay filed under Homo sapiens [5], 1.01%. Moreover, the inhibition at 200 µM with Plasmodium falciparum [3] stood at 38%; with Plasmodium falciparum [6], 53%.
For H-QEQNRIYNELQNKIKQIKNV-OH, the result in the assay listed under Homo sapiens [7], in the assay filed under Homo sapiens [8], in the assay listed under Homo sapiens [9] and in the assay listed under Homo sapiens [11] was Active. Besides, the Activity was 102% in the assay filed under Homo sapiens [1], 93% in the assay filed under Homo sapiens [2], over 2% in the assay filed under Homo sapiens [4] and 32% in the assay filed under Homo sapiens [5]. Moreover, the Kd in [10] came to 880 nM. Further, the inhibition at 200 µM with Plasmodium falciparum [3] was found to be 85%; with Plasmodium falciparum [6] it was 88%.
As for H-QNYNQENQEKSKMIDSENEK-OH, the inhibition at 200 µM in the assay with Plasmodium falciparum [3] was determined as 39%; with Plasmodium falciparum [6], 37%.
Regarding H-YDKLNEHVINNLYTKSKDSL-OH, the Activity in the assay listed under Homo sapiens [1] is 26.3%; in the assay listed under Homo sapiens [2], 312%; in the assay listed under Homo sapiens [4], over 2%; in the assay filed under Homo sapiens [5], 16.7%. Besides, the Kd in assay [10] stood at 480 nM. The inhibition at 200 µM amounted to 43% with Plasmodium falciparum [3] and 39% in the assay with Plasmodium falciparum [6].
H-YNNNHDKQNEHKYNQGKSSG-OH: the Activity in the assay filed under Homo sapiens [4] is under 2%.
As to H-YNTSSQQKNNLHTNNNSNSR-OH, the Activity in the assay filed under Homo sapiens [4] was under 2%.
The same measure, in the same setting: as for H-YTTFKYLQTLNKSLYDSIYK-OH, the figure is under 2%.
